The sample as a whole holds a higher share of hits than the screen did.
UPR XBP1 act = activators of adaptive arm of unfolded protein response (XBP1); activation, % at 20 µM; CHO-XBP1 luciferase reporter, IRE1-XBP1 UPR activation, luminescence; percent of tunicamycin response, DMSO as zero; AID 463104; 0.33% of 330,000 active;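 active = versus positive control, 20 µM dose yields 30% or more activation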;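 note: 100% = tunicamycin at 10 µg/mL and 0% = DMSO only wells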
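Assay system: CHO-XBP1 luciferase reporter cells; Schedule: 6 h treatment, 37 °C; Detection: glow luminescence from Steady-Glo reagent; Benchmarks: high control tunicamycin 10 µg/mL final, low control DMSO vehicle only.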
Dynein cargo inh = blocks dynein driven cargo transport along microtubules. 3617.4 mouse cells, GR-EGFP nuclear translocation imaging; test concentration mostly 20 µM; stimulated with dexamethasone, 1 µM; stronger effect = lower value. z-score, hits read low. 0.47% of 220,000 active. AID 1381;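 active = plate z-score of nuclear minus cytoplasmic receptor signal below a set negative limit, without overly bright fluorescence or cell loss, cut at about -3.5 in these data, passing the limit was not always enough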;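 note: z-score of nuclear minus cytoplasmic ring GR-EGFP intensity difference per well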
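Buffer or medium: tet-free, stripped-serum medium; Also added: dexamethasone, 1.0 µM final; Technique: high-content fluorescence imaging after fixation; Times: 48 h induction, 1 h compound, 30 min dex at 37 °C; Read-out: per-cell GR-EGFP intensity, nucleus versus surrounding cytoplasmic ring, well-averaged.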
pCIP destab = compounds decreasing mouse p/CIP protein stability; Q05BA5; 0.01% of 290,000 active; decrease of EGFP signal, % at 10 µM; AID 1984; F442A p/CIP-EGFP cells, EGFP fluorescence, 16 h;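 active = EGFP signal decrease of at least 30% at 10 µM or well 3 SD below plate mean, unless failing retest; inactive = the rest, including hits failing retest or dose response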
UPR CHOP act = activators of apoptotic arm of unfolded protein response (CHOP) | CHO-CHOP luciferase reporter, UPR activation, luminescence; percent of tunicamycin response over DMSO baseline | activation, % at 10 µM | 0.34% of 330,000 active | AID 449763;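 active = at 10 µM dose, activation of 40% or more, normalized to positive control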;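 note: 100% = tunicamycin at 10 µg/mL and 0% = DMSO alone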
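Assay system: CHO-CHOP cells, stable luciferase reporter of PERK-eIF2a-CHOP signalling / Buffer or medium: F12 plus 10% serum / Compound dosing: one dose, 10 µM in 0.5% DMSO / Times: 6 h compound treatment, 37 °C / Technique: luciferase luminescence / Read-out: % reporter activation, DMSO baseline versus tunicamycin full activation / Benchmarks: tunicamycin and DMSO controls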
B2AR ag = human beta-2 adrenergic receptor agonism by FAP. P07550. Am2.2-beta2AR cells, FAP receptor internalization, flow cytometry. response, % (no concentration beside the values). 0.43% of 340,000 active. AID 504454;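 active = response above a set limit, near 3 SD of response in nonfluorescent compounds, cut at about 42% in these data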
Target sequence (P07550 whole entry, looked up): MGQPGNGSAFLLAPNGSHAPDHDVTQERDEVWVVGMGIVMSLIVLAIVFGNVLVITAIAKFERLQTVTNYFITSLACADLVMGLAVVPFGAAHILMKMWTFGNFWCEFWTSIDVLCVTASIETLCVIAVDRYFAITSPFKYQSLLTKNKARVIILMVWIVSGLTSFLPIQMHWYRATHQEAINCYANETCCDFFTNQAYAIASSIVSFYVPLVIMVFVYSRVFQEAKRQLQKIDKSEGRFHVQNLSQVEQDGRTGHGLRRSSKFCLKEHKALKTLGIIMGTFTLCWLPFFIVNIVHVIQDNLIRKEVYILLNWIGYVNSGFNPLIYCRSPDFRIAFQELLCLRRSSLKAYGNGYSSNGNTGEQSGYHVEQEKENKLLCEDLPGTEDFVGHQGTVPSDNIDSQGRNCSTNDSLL
CHOP inh = blocks CHOP induction under ER stress. CHO-K1 CHOP-promoter luciferase, tunicamycin-induced, 15-18 h. inhibition, % at 10 µM. 3.8% of 220,000 active. AID 2732;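 active = compounds that reduced the stress-induced luciferase reporter signal by more than about 70% of percent inhibition, limit read from the data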;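 note: 0% = tunicamycin plus vehicle and 100% = wells without tunicamycin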
Dynein inh conf = dynein cargo transport inhibition, confirmation | 3617.4 GR-EGFP nuclear translocation imaging, dexamethasone-induced | shares compounds with Dynein cargo inh | 69% of 1,000 active | calls only at 20 µM;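 active = inhibition of receptor movement into the nucleus at or above a set limit in both runs, with normal cell brightness and cell count; inconclusive = limit reached in only one run, brightness and count normal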;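 note: dexamethasone at 1 µM final in well for 30 min; nuclear minus cytoplasmic GR-EGFP mean intensity difference in channel 2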
CHOP confirm = confirmation of CHOP induction inhibitors. inhibition, % at 10 µM. 45% of 2,100 active. shares compounds with CHOP inh. CHO-CHOP promoter luciferase reporter, tunicamycin-induced, luminescence;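 active = mean of three repeat readings of reporter signal inhibition above a set limit, cut at about 70% in these data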;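 note: 0% = tunicamycin plus vehicle and 100% = wells lacking tunicamycin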
* hit, by the source's call; i = inactive; u = inconclusive; x = no result given; + = active, no number; ! = a repeat was not active.

SMILES | UPR XBP1 act | Dynein cargo inh | pCIP destab | UPR CHOP act | B2AR ag | CHOP inh | Dynein inh conf | CHOP confirm
O=S(=O)(c1ccc(=S)[nH]c1)N1CCCC1 | 1 | x | x | 1 | -1 | x | x | x
Nc1c(C(=O)N/N=C/c2ccc(F)cc2)oc2nc(-c3ccccc3)cc(-c3ccco3)c12 | 5 | -4.1 | -12 | 13 | -2 | 101* | i | -2
O=C1N=C2N(CCN3CCCCC3)c3ccccc3N2/C1=C\c1ccc([N+](=O)[O-])o1 | x | -4* | 5 | x | x | 107* | + | -27
C[N+](C)(C)CCC(=O)c1cccc2ccccc12 | x | x | x | x | x | 5 | x | x
Cc1ccc(C)c(S(=O)(=O)ON2C(=O)c3ccccc3C2=O)c1 | 2 | -3.6* | -13 | -1 | -1 | 106* | x | 106*
CNc1nc(Sc2cccc(C(F)(F)F)c2)cc(C(F)(F)F)n1 | 2 | 0.39 | -5 | -3 | -1 | 101* | x | 98*
CC(C)(C)C(=O)Cn1ncc(Br)c(Br)c1=O | x | -4.4* | -6 | x | 8 | 104* | + | 85*
CNC(=O)c1nnsc1S(=O)(=O)c1ccc(Cl)cc1 | -11 | -4* | -8 | -10 | 49* | 107* | + | 114*
CCn1c(=O)c(C(=O)NNC(=O)c2ccccc2)c(O)c2ccccc21 | 0 | x | -4 | 1 | 6 | x | x | x
CC[n+]1c(/C=C2\Sc3ccccc3N2C)ccc2cccc(C)c21 | x | -8.5* | -447 | x | x | 104* | + | 110*
Cc1ccn(S(=O)(=O)c2ccc3oc(=O)ccc3c2)n1 | -4 | x | -21 | -1 | -4 | x | x | x
CC(C)C(=O)N1CCC(CN=Cc2c(O)n(C3CCCCC3)c(=O)n(C3CCCCC3)c2=O)CC1 | x | -0.9 | -12 | x | 20 | 104* | x | 118*
O=C(c1nnsc1S(=O)(=O)c1ccc(Cl)cc1)N1CCOCC1 | -6 | -6* | -5 | 28 | 24 | 102* | + | 95*
Cc1ccc(-n2nnnc2CCl)cc1 | x | -6.1* | -1 | x | 7 | 108* | + | -50
Cc1ccc(C(C)C)c(OCC(=O)NN=C(CCl)CCl)c1 | -2 | -4.6* | -11 | 10 | x | 106* | + | 8
CN1CCO/C1=C(\C(Cl)=C(Cl)Cl)[N+](=O)[O-] | 0 | 0.97 | 1 | 2 | -1 | 7 | x | x
CC(C)(C)OC(=O)NCCc1nnc(S(=O)(=O)Cc2ccc(Cl)cc2Cl)o1 | -6 | -6.3* | -2 | 2 | 21 | 106* | u | 129*
Cc1cccc(Nc2nc(NCc3ccco3)c3ccccc3n2)c1 | x | 2 | 1 | x | 39 | 69 | x | x
Cc1ccc(-n2c(C)cc(/C=C3\SC(=O)NC3=O)c2C)cc1 | 2 | x | -16 | 7 | 7 | x | x | x
C=CCn1c(SCC(=O)N2CCOCC2)nc2c([nH]c3ccccc32)c1=O | -4 | x | -2 | 0 | 12 | x | x | x
OC(CNCc1ccc(-c2ccccc2)cc1)c1ccccc1 (stereo unspecified) | -1 | -0.23 | -5 | -1 | 15 | 38 | x | x
Cc1ccc2nc(Nc3ccc4[nH]c(=O)[nH]c4c3)c(-n3nc(C)cc3C)nc2c1 | 4 | -4.4 | -5 | 2 | 25 | 104* | i | 114*
O=C(c1ccccc1)c1cc(Cl)ccc1N1C(=O)C=CC1=O | x | -4.5* | -14 | x | 43* | 106* | + | -10
C/C(=N/NC(=O)COc1cc(C)ccc1C(C)C)C(=O)O | 0 | 0.065 | 2 | 0 | 14 | 16 | x | x
Cc1nn(-c2ccccc2)c(Cl)c1CN(C(=O)CCl)c1ccc(Cl)cc1 | x | -3.9* | -2 | x | -180 | 109* | + | 140*
Cn1c(-c2ccccc2)c(C(=O)CCl)c2ccccc21 | x | -3.8* | -8 | x | 32 | 108* | + | 46

Screening data deposited in PubChem by several laboratories.
